Experimental data of several laboratories.
Observed: metabolic stability
Species: mouse
Medium: liver microsomes

Compound	tested at	pH	microsomal CLint
CC1(C)NC(=O)N(c2cccc(C(F)(F)F)n2)C1=O	–	–	< 7 µL/min/mg
CC(C)n1ncc2c(C(=O)NC(C)(C)CN)cc(C3CC3)nc21	–	–	19.1 µL/min/mg
CC1(C(F)F)NC(=O)N(c2ccc(F)c(C(F)(F)F)c2)C1=O (stereo not shown)	–	–	< 7 µL/min/mg
CC(C)c1cc(C(=O)NCCN2CCCC2)c2cnn(C(C)C)c2n1	–	–	49.1 µL/min/mg
O=c1c2ccc(OCc3cccc(OC(F)(F)F)c3)cc2[nH]c2cc(F)cc(Cl)c12	1 µM	pH 7.4	7.26 µL/min/mg
CCCCCCCCCCCCCCCC(=O)NCCOC(=O)C[C@@H](CN)CC(C)C	1 µM	pH 7.4	14.6 µL/min/mg
CC(C)c1cc(C(=O)NCCN)c2cnn(C(C)C)c2n1	–	–	< 9.6 µL/min/mg
CCN(CC)CCOc1ccc2c(=O)c3c([nH]c2c1)CCCC3	1 µM	pH 7.4	17.7 µL/min/mg
Cc1[nH]c(C)c(S(=O)(=O)Nc2ccc(C(F)(F)F)c(Cl)c2)c1C(=O)N(C)C	–	–	179 µL/min/mg
O=c1c2c([nH]c3c(Oc4ccc(OC(F)(F)F)cc4)cccc13)CCCC2	1 µM	pH 7.4	8.33 µL/min/mg
CC1(C)NC(=O)N(c2cc(C(F)(F)F)c(F)cc2C#N)C1=O	–	–	< 7 µL/min/mg
CC(C)n1ncc2c(C(=O)NCC(C)(C)N(C)C)cc(C3CC3)nc21	–	–	30.4 µL/min/mg
CC(C)(C)OC(=O)N1CCC(Oc2ccc3c(=O)c4c(F)cc(Cl)cc4[nH]c3c2)CC1	1 µM	pH 7.4	12.5 µL/min/mg
CC1(C(F)(F)F)NC(=O)N(c2ccc(F)c(C(F)(F)F)c2)C1=O (stereo not shown)	–	–	< 7 µL/min/mg
Cc1[nH]c(C)c(S(=O)(=O)Nc2ccc(C(F)(F)F)c(Cl)c2Cl)c1C(=O)N1CCC(F)(F)C1	–	–	15.7 µL/min/mg
CCN(CC)CCCOc1ccc2c(=O)c3c([nH]c2c1)CCCC3	1 µM	pH 7.4	7.94 µL/min/mg
COc1ccc(Cn2cc(CO[C@@H]3O[C@H]4[C@H](OC[C@H]4O)[C@H]3O)nn2)cc1	–	–	< 14.4 µL/min/mg
CC(C)(C)OC(=O)N1CCC(Oc2ccc3c(=O)c4c(F)cc(Cl)cc4[nH]c3c2)C1 (stereo not shown)	1 µM	pH 7.4	16.7 µL/min/mg
CC1(C)NC(=O)N(c2ccc(F)c(CC(F)(F)F)c2)C1=O	–	–	< 7 µL/min/mg
